Results on 15 compounds are retold here after ChEMBL document CHEMBL3425419, “Developing new chemical tools for DNA methyltransferase 1 (DNMT 1): a small-molecule activity-based probe and novel tetrazole-containing inhibitors” (Bioorg Med Chem, 2015).

Calls of active or inactive are those of the source.

The test system of data set [1] is MCF7. Put plainly: Cytotoxicity against human MCF7 cells after 72 hrs by XTT assay. Particulars: for GI50: MCF7, 72 h. The format is functional. In a few lines: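 MCF-7 breast cancer cells exposed to a range of compound concentrations, and growth read by XTT anti-proliferation assay. GI50 is defined as the concentration giving 50% growth inhibition, taken from dose–response plots.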
On the technique in general: Formazan colour is commonly taken as a measure of viable cells.

In data set [2] the target is DNA (cytosine-5)-methyltransferase 1 (Homo sapiens) (UniProt P26358). The data set can be described thus: Inhibition of recombinant DNMT1 (unknown origin) after 90 mins by fluorescence assay.
Data set [3] deals with MCF7. The data set can be described thus: Induction of apoptosis in human MCF7 cells assessed as apoptotic cells at 10 uM after 6 hrs by FITC-Annexin V/propidium iodide staining-based FACS analysis relative to control. It counts as functional. In a few lines:
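Live MCF-7 cells treated with inhibitors at 10 µM, then stained with FITC Annexin V (apoptosis) and propidium iodide (cell death). Signals were quantified by flow cytometry against DMSO-treated cells.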
(Flow cytometry measures light scatter and fluorescence of single cells or particles in a stream.)

The target of data set [4] is DNA (cytosine-5)-methyltransferase 1 (Homo sapiens) (UniProt P26358). Put plainly: Binding affinity to DNMT1 in human MCF7 cells at 10 uM preincubated for 1 hr post RG108, 1149 and (S)-Methyl 2-(2,5-dioxo-2,5-dihydro-1H-pyrrol-1-yl)-3-(4-(5-phenyl-2H-tetrazol-2-yl)phenyl)propanoate treatment followed by clicked with TER-Biotin-N3 for 2 hrs and pull down by Western blot analysis. It counts as cell-based. In a few lines: (§1)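 Freshly prepared MCF-7 lysate (100 µg) labelled with 10 µM alkyne probe for 1 h at room temperature, then CuAAC click for 2 h. TER-PEG-N3 was used for in-gel fluorescence scanning, and TER-Biotin-N3 for pull-down followed by western blot against DNMT1. DMSO-treated cells served as the negative control.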
On the technique in general: Immunoblotting shows a protein as a band on a membrane.

Data set [5] can be described thus: Drug uptake in nucleus of human MCF7 cells at 5 uM preincubated for 30 hrs post RG108, 1149 and (S)-Methyl 2-(2,5-dioxo-2,5-dihydro-1H-pyrrol-1-yl)-3-(4-(5-phenyl-2H-tetrazol-2-yl)phenyl)propanoate treatment followed by clicked with TER-PEG-N3 measured after 2 hrs by Hoechst 33342 staining-based immunofluorescence assay. It counts as ADME, cell-based. The settings on record: mcf7, 2 h, in the assay text read “30 min” for “30 hrs”. A digest of the protocol:
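MCF-7 cells incubated with 5 µM alkyne probe for 30 min in the incubator, fixed with 3.7% formaldehyde, permeabilised with 0.1% Triton X-100 and clicked with TER-PEG-N3. Anti-DNMT1 immunofluorescence and Hoechst nuclear staining followed. Localisation was read by fluorescence microscopy, with DMSO-only cells as control.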

The target of data set [6] is DNA (cytosine-5)-methyltransferase 1 (Homo sapiens) (UniProt P26358). The data set can be described thus: Binding affinity to DNMT1 in human MCF7 cells at 10 uM preincubated for 1 hr post RG108, 1149 and (S)-Methyl 2-(2,5-dioxo-2,5-dihydro-1H-pyrrol-1-yl)-3-(4-(5-phenyl-2H-tetrazol-2-yl)phenyl)propanoate treatment followed by CuAAC click chemistry application measured after 2 hrs by gel fluorescence scanning assay. It counts as cell-based. In a few lines: as §1

The target is the same in data set [7]. Put plainly: Competitive inhibition of DNMT1 in (S)-Methyl 2-(2,5-dioxo-2,5-dihydro-1H-pyrrol-1-yl)-3-(5-(prop-2-yn-1-yloxy)-1H-indol-3-yl)propanoate labeled human MCF7 cells at 100 uM preincubated for 1 hr followed by cell labeling for 30 mins and clicked with TER-PEG-N3 measured after 2 hrs by Hoechst 33342 staining-based immunofluorescence assay. A digest of the protocol: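 Live MCF-7 cells pretreated with competitor at 100 µM for 1 h, then given 5 µM alkyne probe for 30 min in the incubator. Cells were fixed (3.7% formaldehyde), permeabilised (0.1% Triton X-100), clicked with TER-PEG-N3, immunostained with anti-DNMT1 and Hoechst-stained. Imaging was by fluorescence microscopy in four channels (bright-field, probe, IF, nuclear).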

Data set [8] relates to MCF7. Put plainly: Induction of apoptosis in human MCF7 cells assessed as dead cells at 10 uM after 6 hrs by FITC-Annexin V/propidium iodide staining-based FACS analysis relative to control. The format is functional. A digest of the protocol:
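Live MCF-7 cells treated with compound at 10 µM, then stained with FITC-Annexin V (apoptotic cells) and propidium iodide (dead cells). Signals quantified by flow cytometry and read from histograms.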

For data set [9], the target named is DNA (cytosine-5)-methyltransferase 1 (Homo sapiens) (UniProt P26358). The data set can be described thus: Competitive inhibition of DNMT1 in (S)-Methyl 2-(2,5-dioxo-2,5-dihydro-1H-pyrrol-1-yl)-3-(5-(prop-2-yn-1-yloxy)-1H-indol-3-yl)propanoate labeled human MCF7 cells at 50 to 500 uM preincubated for 1 hr followed by cell labeling for 1 hr and clicked with TER-biotin-N3 for 2 hrs and pull down by Western blot analysis. It counts as cell-based. In a few lines:
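Mammalian cells pretreated with competitor at 50, 100 or 500 µM. Their lysates were then labelled with 10 µM alkyne probe for 1 h at room temperature and clicked for 2 h with TER-Biotin-N3. DNMT1 (~183 kDa) was detected by pull-down and western blot, with DMSO as the negative control.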

Chain of DNA (cytosine-5)-methyltransferase 1 (Homo sapiens) (P26358 whole entry): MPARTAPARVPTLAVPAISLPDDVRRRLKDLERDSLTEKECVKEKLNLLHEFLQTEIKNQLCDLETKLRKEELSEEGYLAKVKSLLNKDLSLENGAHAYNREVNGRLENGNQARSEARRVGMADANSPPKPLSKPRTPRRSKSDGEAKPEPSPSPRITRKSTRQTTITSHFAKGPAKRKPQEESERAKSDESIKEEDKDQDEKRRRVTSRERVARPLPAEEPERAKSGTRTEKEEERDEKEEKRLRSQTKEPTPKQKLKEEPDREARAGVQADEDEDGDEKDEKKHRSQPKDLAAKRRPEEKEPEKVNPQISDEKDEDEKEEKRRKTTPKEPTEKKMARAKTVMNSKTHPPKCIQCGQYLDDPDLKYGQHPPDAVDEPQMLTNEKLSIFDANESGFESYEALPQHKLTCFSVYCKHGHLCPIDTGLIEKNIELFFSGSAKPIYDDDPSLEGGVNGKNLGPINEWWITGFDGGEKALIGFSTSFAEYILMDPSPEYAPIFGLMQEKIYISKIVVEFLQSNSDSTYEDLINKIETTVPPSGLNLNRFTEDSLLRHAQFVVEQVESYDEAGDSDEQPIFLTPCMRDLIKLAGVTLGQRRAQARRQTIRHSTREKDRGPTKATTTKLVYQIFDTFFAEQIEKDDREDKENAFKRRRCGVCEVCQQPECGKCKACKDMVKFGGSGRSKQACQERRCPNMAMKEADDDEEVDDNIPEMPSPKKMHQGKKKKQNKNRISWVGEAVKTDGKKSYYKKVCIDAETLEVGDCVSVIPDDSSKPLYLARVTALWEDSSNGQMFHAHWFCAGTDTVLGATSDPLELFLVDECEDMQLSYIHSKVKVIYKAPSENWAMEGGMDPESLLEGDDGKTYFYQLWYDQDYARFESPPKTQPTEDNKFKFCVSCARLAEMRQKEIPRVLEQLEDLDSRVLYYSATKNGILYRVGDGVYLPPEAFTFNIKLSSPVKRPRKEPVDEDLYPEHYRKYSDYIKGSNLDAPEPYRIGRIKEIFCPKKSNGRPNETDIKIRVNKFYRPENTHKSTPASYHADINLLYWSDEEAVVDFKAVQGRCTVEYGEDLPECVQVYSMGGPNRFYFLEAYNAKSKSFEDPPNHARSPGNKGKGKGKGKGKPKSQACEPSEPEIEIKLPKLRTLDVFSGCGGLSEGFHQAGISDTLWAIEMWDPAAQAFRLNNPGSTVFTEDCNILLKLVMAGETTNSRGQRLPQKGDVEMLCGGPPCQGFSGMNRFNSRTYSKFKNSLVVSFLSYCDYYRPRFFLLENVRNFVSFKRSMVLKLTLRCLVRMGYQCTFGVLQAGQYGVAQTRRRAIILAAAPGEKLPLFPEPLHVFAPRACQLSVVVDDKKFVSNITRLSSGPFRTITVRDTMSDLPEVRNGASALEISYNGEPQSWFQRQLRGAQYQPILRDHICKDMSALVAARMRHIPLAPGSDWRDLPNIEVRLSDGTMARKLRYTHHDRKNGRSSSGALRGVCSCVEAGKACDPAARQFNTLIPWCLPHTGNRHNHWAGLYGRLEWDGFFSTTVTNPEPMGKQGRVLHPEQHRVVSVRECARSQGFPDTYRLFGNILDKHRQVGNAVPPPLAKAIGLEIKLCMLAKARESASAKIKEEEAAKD

In the case of `COC(=O)[C@H](Cc1ccc(-n2nnc(-c3cccc4ccccc34)n2)cc1)N1C(=O)C=CC1=O`, in the data set with MCF7 [1], the “growth inhibition (GI)” value is “Dose-dependent effect” and the GI50 (in general, the concentration at which growth is held to half of that of the control) came to 480 nM. In data set [2], the inhibition entry is “Active”.

Consider `COC(=O)[C@H](Cc1ccc(-n2nnc(-c3cc(F)cc(F)c3)n2)cc1)N1C(=O)C=CC1=O`, for which, in the data set on MCF7 [1], the “growth inhibition (GI)” value is “Dose-dependent effect” and the GI50 amounted to 1100 nM. The inhibition result in data set [2] is “Active”.

Regarding `C#CCOc1ccc2[nH]cc(C[C@@H](C(=O)OC)N3C(=O)C=CC3=O)c2c1`, in the data set with MCF7 [1], the “growth inhibition (GI)” value is “Dose-dependent effect” and growth was halved (GI50) at 290 nM. Besides, the Activity in the data set on MCF7 [3] came to 61%. Moreover, the outcome in data set [4] was Active. The Drug uptake entry in data set [5] is “Active”. Besides, the result in [6] was inactive.

For the compound `O=C(O)[C@H](Cc1c[nH]c2ccccc12)N1C(=O)c2ccccc2C1=O`, in the data set with MCF7 [1], the GI50 turned out to be 128000 nM. Also, the inhibition entry in data set [7], in data set [2] and in [9] was “Active” throughout. The outcome in the data set on MCF7 [3] and in the data set with MCF7 [8] was Active.

With `COC(=O)[C@H](Cc1ccc(-n2nnc(-c3ccc(F)cc3)n2)cc1)N1C(=O)C=CC1=O`, in the data set with MCF7 [1], the “growth inhibition (GI)” value was “Dose-dependent effect” and the GI50 turned out to be 1160 nM. Also, the inhibition entry in data set [2] is “Active”.

Turning to `COC(=O)[C@H](Cc1ccc(-n2nnc(-c3ccc(N(C)C)cc3)n2)cc1)N1C(=O)C=CC1=O`, in the data set on MCF7 [1], the “growth inhibition (GI)” value is “Dose-dependent effect” and growth was halved (GI50) at 1080 nM. Further, in [2], the inhibition entry is “Active”.

`O=C(O)[C@H](Cc1c[nH]c2ccccc12)N1C(=O)C=CC1=O`: in the data set on MCF7 [1], the GI50 was 7310 nM. Also, the inhibition result in data set [7], in [2] and in [9] was “Active” throughout.

Regarding `COC(=O)[C@H](Cc1ccc(-n2nnc(-c3cc(C)cc(C)c3)n2)cc1)N1C(=O)C=CC1=O`, in the data set on MCF7 [1], the “growth inhibition (GI)” value is “Dose-dependent effect” and it took 780 nM to inhibit growth by half (GI50). Moreover, the inhibition entry in data set [2] was “Active”.

As to `COC(=O)[C@H](Cc1ccc(-n2nnc(-c3ccncc3)n2)cc1)N1C(=O)C=CC1=O`, in the data set on MCF7 [1], the “growth inhibition (GI)” value was “Dose-dependent effect” and the GI50 was 1860 nM. For the same compound, in data set [2], the inhibition entry is “Active”.

`COC(=O)[C@H](Cc1ccc(-n2nnc(-c3ccc(OC)cc3)n2)cc1)N1C(=O)C=CC1=O`: in the data set on MCF7 [1], the “growth inhibition (GI)” value is “Dose-dependent effect” and the GI50 was 870 nM. Also, the inhibition entry in [2] is “Active”.

As to `COC(=O)[C@H](Cc1ccc(-n2nnc(-c3ccccc3)n2)cc1)N1C(=O)C=CC1=O`, the “growth inhibition (GI)” value in the data set on MCF7 [1] is “Dose-dependent effect”. The same compound displayed a GI50 with MCF7 [1] of 300 nM. In addition, the inhibition result in [7], in data set [2] and in [9] was “Active” each time. Also, the outcome in the data set on MCF7 [3] and with MCF7 [8] was Active.

Take `COC(=O)[C@H](Cc1ccc(-n2nnc(-c3ccc(C(F)(F)F)cc3)n2)cc1)N1C(=O)C=CC1=O`: in the data set on MCF7 [1], the “growth inhibition (GI)” value was “Dose-dependent effect” and growth was halved (GI50) at 1770 nM. Also, the inhibition entry in [2] is “Active”.

On to `COC(=O)[C@H](Cc1ccc(-n2nnc(-c3ccc(C(C)C)cc3)n2)cc1)N1C(=O)C=CC1=O`, for which, in the data set with MCF7 [1], the “growth inhibition (GI)” value is “Dose-dependent effect” and growth was halved (GI50) at 380 nM. Also, the inhibition result in data set [2] is “Active”.

Regarding `CCCCCCOc1ccc(-c2nnn(-c3ccc(C[C@@H](C(=O)OC)N4C(=O)C=CC4=O)cc3)n2)cc1`, in the data set with MCF7 [1], the “growth inhibition (GI)” value is “Dose-dependent effect” and growth was halved (GI50) at 6150 nM. The inhibition entry in [2] was “Active”.

Take `COC(=O)[C@H](Cc1ccc(-n2nnc(-c3ccc(OC(F)F)cc3)n2)cc1)N1C(=O)C=CC1=O`: in the data set on MCF7 [1], the “growth inhibition (GI)” value is “Dose-dependent effect” and the GI50 worked out at 730 nM. Besides, in [2], the inhibition entry is “Active”.
